# Experimental data: ChEMBL document CHEMBL1938286, “A concise synthesis of viscolin, and its anti-inflammatory effects through the suppression of iNOS, COX-2, ERK phosphorylation and proinflammatory cytokines expressions” (Eur J Med Chem, 2012)
# pIC50: −log10 of the molar value. Activity calls are given as the source filed them. The rule behind the calls is not given here.
# Key:
# [1] = system: RAW264.7; test: Antiinflammatory activity in mouse RAW264.7 cells assessed as inhibition of LPS-induced TNFalpha production at 10 uM administered 1 hr before LPS challenge measured after 24 hrs by ELISA
# [2] = system: Mus musculus; test: Antiinflammatory activity in ICR mouse assessed as decrease in carrageenan-induced serum TNFalpha level at 2 mg/kg, ip; type: functional, organism-based; design: dose 2 mg/kg
# Summary of the method: (§1)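 Male ICR mice (18–25 g, n = 6 per group). Carrageenan was injected intraplantar into the paw, with drug given 30 min beforehand. Serum was collected at the 5th hr. Nitrite was measured colorimetrically by Griess reaction, and TNF-α by commercial ELISA. Data are mean ± SEM.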
# [3] = target: Mitogen-activated protein kinase 1 and 3 (ERK2 and ERK1) (Mus musculus) (UniProt P63085+Q63844); test: Inhibition of Erk1/2 phosphorylation in LPS-stimulated mouse RAW264.7 cells at 5 to 20 uM after 30 mins by Western blot analysis; type: cell-based
# Sequence of Mitogen-activated protein kinase 1 and 3 (ERK2 and ERK1) (Mus musculus) (P63085 whole entry, looked up): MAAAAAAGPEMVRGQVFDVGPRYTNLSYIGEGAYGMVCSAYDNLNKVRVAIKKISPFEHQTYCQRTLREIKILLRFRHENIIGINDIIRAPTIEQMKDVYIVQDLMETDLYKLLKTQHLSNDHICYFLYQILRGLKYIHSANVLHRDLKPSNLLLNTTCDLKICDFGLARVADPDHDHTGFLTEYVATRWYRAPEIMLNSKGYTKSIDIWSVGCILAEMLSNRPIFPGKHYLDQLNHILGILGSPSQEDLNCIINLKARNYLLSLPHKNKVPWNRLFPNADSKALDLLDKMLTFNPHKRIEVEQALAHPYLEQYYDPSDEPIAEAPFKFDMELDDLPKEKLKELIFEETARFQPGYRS
# Sequence of Mitogen-activated protein kinase 1 and 3 (ERK2 and ERK1) (Mus musculus) (Q63844 whole entry, looked up): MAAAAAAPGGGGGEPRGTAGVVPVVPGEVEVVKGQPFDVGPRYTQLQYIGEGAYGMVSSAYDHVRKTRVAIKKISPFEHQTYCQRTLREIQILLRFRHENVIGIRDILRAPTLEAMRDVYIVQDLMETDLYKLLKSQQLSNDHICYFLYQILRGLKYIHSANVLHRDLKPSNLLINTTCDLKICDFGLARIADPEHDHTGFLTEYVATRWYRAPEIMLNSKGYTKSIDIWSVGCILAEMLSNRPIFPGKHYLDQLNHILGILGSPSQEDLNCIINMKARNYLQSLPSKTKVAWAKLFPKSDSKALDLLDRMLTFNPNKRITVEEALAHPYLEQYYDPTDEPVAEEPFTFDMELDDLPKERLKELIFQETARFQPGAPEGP
# Summary of the method: (§2)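 RAW 264.7 cells were pretreated with test agent, then stimulated with LPS for 30 min. Phospho-ERK, phospho-JNK and phospho-p38 were assessed by Western blot: RIPA lysates, 30 µg protein, SDS-PAGE, PVDF, primary antibody overnight at 4 °C, HRP secondary and ECL detection.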
# [4] = system: Mus musculus; test: Antioxidant activity in carrageenan-stimulated ICR mouse assessed as increase in GPx activity at 4 mg/kg, ip measured after 5 hrs; type: functional; settings: route intraperitoneal
# Summary of the method: (§3)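 Male ICR mice (n = 6 per group) received the drug 30 min before intraplantar carrageenan, and paw tissue was taken at the 5th hr. Total SOD was measured by inhibition of cytochrome c reduction, CAT by Aebi's method, and cytosolic GPx by Paglia–Valentine. Activities are in U/mg protein, given as mean ± SEM.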
# [5] = system: RAW264.7; test: Antiinflammatory activity in LPS-stimulated mouse RAW264.7 cells assessed as inhibition of COX-2 protein expression after 24 hrs by Western blot analysis; type: functional, cell-based
# [6] = system: Mus musculus; test: Antiinflammatory activity in carrageenan-stimulated ICR mouse assessed as decrease in intercellular spaces at 8 mg/kg, ip measured after 5 hrs; type: functional, organism-based; design: dose 8 mg/kg
# Summary of the method: (§4)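 Male ICR mice were dosed 30 min before intraplantar carrageenan, and paw biopsies were taken 5 h later. Tissue was fixed in Dietric solution for 1 week at room temperature, dehydrated in graded ethanol and paraffin-embedded. 7-thickness sections were stained with hematoxylin–eosin or Van Gieson and examined by light microscopy.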
# [7] = system: Mus musculus; test: Antioxidant activity in carrageenan-stimulated ICR mouse assessed as increase in SOD activity at 8 mg/kg, ip measured after 5 hrs; type: functional; settings: route intraperitoneal
# Summary of the method: as §3
# [8] = system: RAW264.7; test: Antiinflammatory activity in mouse RAW264.7 cells assessed as inhibition of LPS-induced TNFalpha production at 20 uM administered 1 hr before LPS challenge measured after 24 hrs by ELISA
# [9] = system: Mus musculus; test: Down regulation of COX-2 protein expression in carrageenan-stimulated ICR mouse at 8 mg/kg, ip measured after 5 hrs by Western blot analysis; type: functional; settings: route intraperitoneal
# Summary of the method: (§5)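 Male ICR mice (18–25 g, n = 6 per group) received intraplantar carrageenan. Paw tissue was taken 5 h after carrageenan. Lysates were made in RIPA buffer and 30 µg protein run on SDS-PAGE/PVDF immunoblot with ECL detection. Band intensities were quantified relative to the carrageenan-alone group across three independent experiments.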
# [10] = target: MAP kinase p38 (Mus musculus) (UniProt P47811+O08911+Q9WUI1+Q9Z1B7); test: Inhibition of p38 phosphorylation in LPS-stimulated mouse RAW264.7 cells at 5 to 20 uM after 30 mins by Western blot analysis; type: cell-based
# Summary of the method: as §2
# [11] = system: RAW264.7; test: Antiinflammatory activity in mouse RAW264.7 cells assessed as inhibition of LPS-induced NO production administered 1 hr before LPS challenge measured after 24 hrs by Griess method; type: functional, cell-based
# [12] = system: Mus musculus; test: Antiinflammatory activity in carrageenan-stimulated ICR mouse assessed as decrease in cellular infiltration to intercellular spaces at 8 mg/kg, ip measured after 5 hrs; type: functional, organism-based; design: dose 8 mg/kg
# Summary of the method: as §4
# [13] = system: RAW264.7; test: Down regulation of COX-2 protein expression in LPS-stimulated mouse RAW264.7 cells at 20 uM after 24 hrs by Western blot analysis; type: functional
# Summary of the method: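 RAW 264.7 cells were pretreated with test agent for 1 h, then stimulated with 100 ng/mL LPS for 24 h. Lysates were made in RIPA buffer and 30 µg protein resolved by SDS-PAGE, blotted to PVDF and blocked with 1% BSA. Primary antibody ran overnight at 4 °C, HRP secondary 1 h at 37 °C. Detection was by ECL, with band intensity expressed relative to control.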
# [14] = system: Mus musculus; test: Antiinflammatory activity in carrageenan-stimulated ICR mouse assessed as reduction in iNOS immunoreactive cells at 8 mg/kg, ip measured after 5 hrs; type: functional, organism-based; design: dose 8 mg/kg
# [15] = system: Mus musculus; test: Antiinflammatory activity in ICR mouse assessed as decrease in carrageenan-induced serum TNFalpha level at 4 mg/kg, ip; type: functional, organism-based; design: dose 4 mg/kg
# Summary of the method: as §1
# [16] = system: RAW264.7; test: Antiinflammatory activity in mouse RAW264.7 cells assessed as inhibition of LPS-induced PGE2 production at 20 uM administered 1 hr before LPS challenge measured after 24 hrs by ELISA
# [17] = system: Mus musculus; test: Antiinflammatory activity in ICR mouse assessed as inhibition of carrageenan-induced hind paw edema at 8 mg/kg, ip measured after 5 hrs; type: functional, organism-based; design: dose 8 mg/kg
# [18] = system: Mus musculus; test: Antiinflammatory activity in ICR mouse assessed as decrease in carrageenan-induced inflammatory response at 8 mg/kg, ip measured after 5 hrs; type: functional, organism-based; design: dose 8 mg/kg
# Summary of the method: as §4
# [19] = Antioxidant activity in human neutrophils assessed as inhibition of fMLP/CB-induced superoxide anion generation; type: functional, cell-based; settings: Neutrophil
# [20] = Antiinflammatory activity in human neutrophils assessed as inhibition of fMLP/CB-induced elastase release; type: functional, cell-based; settings: Neutrophil
# [21] = system: Mus musculus; test: Antioxidant activity in carrageenan-stimulated ICR mouse assessed as increase in SOD activity at 4 mg/kg, ip measured after 5 hrs; type: functional; settings: route intraperitoneal
# Summary of the method: as §3
# [22] = system: RAW264.7; test: Antiinflammatory activity in mouse RAW264.7 cells assessed as inhibition of LPS-induced PGE2 production at 10 uM administered 1 hr before LPS challenge measured after 24 hrs by ELISA
# [23] = system: RAW264.7; test: Antiinflammatory activity in LPS-stimulated mouse RAW264.7 cells assessed as inhibition of iNOS protein expression after 24 hrs by Western blot analysis; type: functional, cell-based
# [24] = system: RAW264.7; test: Antiinflammatory activity in mouse RAW264.7 cells assessed as inhibition of LPS-induced NO production at 20 uM administered 1 hr before LPS challenge measured after 24 hrs by Griess method; type: functional, cell-based
# [25] = system: Mus musculus; test: Antiinflammatory activity in ICR mouse assessed as inhibition of carrageenan-induced hind paw edema at 8 mg/kg, ip measured after 4 hrs; type: functional, organism-based; design: dose 8 mg/kg
# [26] = system: Mus musculus; test: Antioxidant activity in carrageenan-stimulated ICR mouse assessed as increase in GPx activity at 8 mg/kg, ip measured after 5 hrs; type: functional; settings: route intraperitoneal
# Summary of the method: as §3
# [27] = system: Mus musculus; test: Down regulation of iNOS protein expression in carrageenan-stimulated ICR mouse at 8 mg/kg, ip measured after 5 hrs by Western blot analysis; type: functional; settings: route intraperitoneal
# Summary of the method: as §5
# [28] = system: Mus musculus; test: Antiinflammatory activity in carrageenan-stimulated ICR mouse assessed as decrease in neutrophil number at 8 mg/kg, ip measured after 5 hrs; type: functional, organism-based; design: dose 8 mg/kg
# Summary of the method: as §4
compound,measurement,setting,value
COc1cc(CCCc2c(OC)cc(O)c(OC)c2OC)ccc1O [VISCOLIN],Activity,[1],Active
same,Activity,[2],Active
same,inhibition,[3],Active
same,Activity,[4],10.97 U/mg
same,Activity,[5],Dose-dependent effect
same,Activity,[6],Active
same,Activity,[7],4.08 U/mg
same,Activity,[8],Active
same,Activity,[9],76.2%
same,inhibition,[10],inactive
same,Activity,[11],Dose-dependent effect
same,pIC50,[11],4.75
same,Activity,[12],Active
same,Activity,[13],70.6%
same,Activity,[14],Active
same,Activity,[15],Active
same,Activity,[16],Active
same,Activity,[17],Active
same,Activity,[18],Active
same,IC50,[19],0.58 µg/mL
same,IC50,[20],4.93 µg/mL
same,Activity,[21],3.46 U/mg
same,Activity,[22],Active
same,Activity,[23],Dose-dependent effect
same,Activity,[24],Active
same,Activity,[25],Active
same,Activity,[26],11.54 U/mg
same,Activity,[27],63.6%
same,Activity,[28],Active
